Measurements from different studies.
GRM2: Metabotropic glutamate receptor 2 (GRM2, Homo sapiens, UniProt Q14416)
Maob: Amine oxidase [flavin-containing] B (Maob, Rattus norvegicus, UniProt P19643)
ALPI: Intestinal-type alkaline phosphatase (ALPI, Bos taurus, UniProt P19111)
RET: Proto-oncogene tyrosine-protein kinase receptor Ret (RET, Homo sapiens, UniProt P07949)
EPHX2: Bifunctional epoxide hydrolase 2 (EPHX2, Homo sapiens, UniProt P34913)
NMUR1: Neuromedin-U receptor 1 (NMUR1, Homo sapiens, UniProt Q9HB89)

SMILES | target | assay | conditions | IC50
COc1ccc(-c2cc(C(N)=O)ncc2OCc2cn(C)cn2)c(F)c1 | GRM2 | ion flux, antagonist |  | 0.092 µM
CC(=NN=C1CS(=O)(=O)N(C)c2ccccc21)c1cc(C)cs1 | Maob | enzyme activity, inhibitor, fluorescence |  | 3.83 µM
COc1cc2nccc(Oc3ccc(NC(=O)c4cc5c(n(-c6ccccc6)c4=O)CCCC5=O)nc3)c2cc1OC | Tyrosine-protein kinase Lck (LCK, Homo sapiens, UniProt P06239) | enzyme activity in cells, inhibitor, ATP luminescence |  | > 0.1 µM
COc1ccc(-c2nsc(NC(=O)[C@@H]3C[C@H]3C)c2C)cc1 | GRM2 | calcium signal, antagonist |  | > 12.5 µM
O=C1NC2=C(C(=O)N(Cc3ccc(F)cc3)C2)C(c2ccc(O)cc2)N1 (stereo not shown) | ALPI | enzyme activity, inhibitor, absorbance |  | 4.76 µM
Cc1ccc(C(=O)Nc2ccc(Oc3cc4cnn(C)c4cc3-c3cn[nH]c3)c(F)c2)c(=O)n1-c1ccc(F)cc1 | RET | enzyme activity, inhibitor |  | 0.59 µM
CC(C)CCC[C@@H](C)[C@H]1CC[C@H]2[C@@H]3C[C@@H](NCCc4c[nH]cn4)[C@@]4(O)C[C@@H](O)CC[C@]4(C)[C@H]3CC[C@]12C | EPHX2 | enzyme activity, inhibitor |  | > 100 µM
CCCCCCCCN1CC2=C(C1=O)C(c1ccccc1O)NC(=O)N2 (stereo not shown) | ALPI | enzyme activity, inhibitor, absorbance |  | 8.71 µM
O=C(CCCCCCCCc1ccc(O)c(O)c1)c1c(O)cccc1O | EPHX2 | enzyme activity, inhibitor, fluorescence |  | 25.9 µM
COc1ccc2c(Oc3ccc4c(C(=O)Nc5ccccc5N)cccc4c3)ccnc2c1 | RET | enzyme activity, inhibitor |  | > 0.5 µM
COc1ccc(-c2cc(C(N)=O)ncc2OCc2ccn(C)n2)c(F)c1 | GRM2 | ion flux, antagonist |  | 0.021 µM
CCN1CCN(Cc2ccc(NC(=O)Nc3ccc(Oc4cc(NC)ncn4)cc3)cc2C(F)(F)F)CC1 | Dual specificity mitogen-activated protein kinase kinase 4 (MAP2K4, Homo sapiens, UniProt P45985) | enzyme activity, inhibitor, ADP detection |  | 40 µM
CNC(=O)c1cc2c(Oc3ccc(NC(=O)C4(C(=O)Nc5ccc(F)cc5)CC4)cc3)ccnc2cc1OC | Tyrosine-protein kinase Lck, phosphorylated (LCK, Homo sapiens, UniProt P06239) | enzyme activity, inhibitor, radiometric |  | 0.01 µM
Nc1nc(NCc2ccccc2CO)c2[nH]cnc2n1 | Methylated-DNA--protein-cysteine methyltransferase (MGMT, Homo sapiens, UniProt P16455) | enzyme activity, inhibitor | 30 min | > 1000 µM
CCC(C)(O)C(=O)N1CCC(NC(=O)Nc2ccc(OC(F)(F)F)c(F)c2)CC1 (stereo not shown) | EPHX2 | enzyme activity, inhibitor |  | 9e-05 µM
Cc1ccc2nc(Cl)c(C=NN=C3CS(=O)(=O)N(C)c4ccccc43)cc2c1 | Maob | enzyme activity, inhibitor, fluorescence |  | 1.43 µM
Cn1ccc(COc2cnc(C(N)=O)cc2-c2ccc(F)cc2)n1 | GRM2 | ion flux, antagonist |  | 0.058 µM
COc1ccc(N2CC3=C(C2=O)C(c2ccc(O)cc2)NC(=O)N3)cc1 (stereo not shown) | ALPI | enzyme activity, inhibitor, absorbance |  | 9.43 µM
COc1ccc(-c2cc(C(N)=O)ncc2OCc2ccc(F)nc2)c(F)c1 | GRM2 | ion flux, antagonist |  | 0.074 µM

SMILES | target | assay | conditions | IC50
CC1=C(CC(=O)O)c2cc(F)ccc2/C1=C\c1ccc([S+](C)[O-])cc1 (stereo not shown) | Aldo-keto reductase family 1 member B1 (AKR1B1, Homo sapiens, UniProt P15121) | enzyme activity, inhibitor, absorbance | pH 6.2 | 0.3 µM
COc1ccc(-c2cc(C(N)=O)ncc2OCc2ccc(OC)nc2)c(F)c1 | GRM2 | ion flux, antagonist |  | 0.224 µM
CC12CC3(C)CC(C)(C1)CC(NC(=O)Nc1ccccc1F)(C2)C3 | EPHX2 | enzyme activity, inhibitor, fluorescence |  | 0.0943 µM
COc1ccc2cc(C=NN=C3CS(=O)(=O)N(C)c4ccccc43)c(Cl)nc2c1 | Maob | enzyme activity, inhibitor, fluorescence |  | 2.22 µM
COc1ccc(-c2cc(C(N)=O)ncc2OCc2ccncc2)c(F)c1 | GRM2 | ion flux, antagonist |  | 0.033 µM
Cc1cnc(-c2ccc(-c3ccc(NC(=O)Nc4c(F)cc(F)cc4F)cc3F)c3c2C(=O)NC3)[nH]1 | RET | enzyme activity, inhibitor |  | 0.0148 µM
O=C(Nc1ccccc1F)NC12CC3CC(CC(C3)C1)C2 | EPHX2 | enzyme activity, inhibitor, fluorescence |  | 0.0037 µM
CCCCCCCCN1CC2=C(C1=O)C(c1ccc(O)cc1)NC(=O)N2 (stereo not shown) | ALPI | enzyme activity, inhibitor, absorbance |  | 8.23 µM
Cc1ccc2cc(C=NN=C3CS(=O)(=O)N(C)c4ccccc43)c(Cl)nc2c1 | Maob | enzyme activity, inhibitor, fluorescence |  | 1.05 µM
CC(C)C[C@H](NC(=O)[C@H](Cc1ccccc1)NC(=O)[C@H](Cc1ccc(O)cc1)NC(=O)CNC(=O)[C@H](CCCNC(=N)N)NC(=O)[C@H](CO)NC(=O)[C@H](CCC(N)=O)NC(=O)[C@H](CO)NC(=O)[C@H](C)NC(=O)[C@H](Cc1ccccc1)NC(=O)[C@@H]1CCCN1C(=O)[C@H](CO)NC(=O)[C@H](CCC(N)=O)NC(=O)[C@H](Cc1ccccc1)NC(=O)[C@H](CCC(=O)O)NC(=O)[C@H](CCC(=O)O)NC(=O)[C@H](CC(=O)O)NC(=O)[C@@H](NC(=O)[C@H](CCCNC(=N)N)NC(=O)[C@@H](N)Cc1ccccc1)C(C)C)C(=O)N[C@@H](Cc1ccccc1)C(=O)N[C@@H](CCCNC(=N)N)C(=O)N1CCC[C@H]1C(=O)N[C@@H](CCCNC(=N)N)C(=O)N[C@@H](CC(N)=O)C(N)=O | NMUR1 | ligand displacement, radioligand | cell membranes | 0.00011 µM
CC(=NN=C1CS(=O)(=O)N(C)c2ccccc21)c1cc(C)sc1C | Maob | enzyme activity, inhibitor, fluorescence |  | 2.61 µM
CNc1nc(C)nc(N[C@H]2CCC[C@@H](C(=O)NCc3ccc(C#N)cc3C(F)(F)F)C2)n1 | EPHX2 | enzyme activity, inhibitor |  | 0.0004 µM
CCC(CC12CC3CC(CC(C3)C1)C2)NC(=O)Nc1ccccc1F (stereo not shown) | EPHX2 | enzyme activity, inhibitor, fluorescence |  | 0.631 µM
O=C(Cc1cccc(Nc2ncnc3[nH]ccc23)c1)Nc1ccc(F)c(Cl)c1 | RET | enzyme activity, inhibitor, mobility shift |  | > 20 µM
COc1ccc(N2CC3=C(C2=O)C(c2ccccc2O)NC(=O)N3)cc1 (stereo not shown) | ALPI | enzyme activity, inhibitor, absorbance |  | 4.87 µM
CC(C)C[C@H](NC(=O)[C@H](Cc1ccccc1)NC(=O)[C@@H](N)Cc1ccc(O)cc1)C(=O)N[C@@H](Cc1ccccc1)C(=O)N[C@@H](CCCNC(=N)N)C(=O)N1CCC[C@H]1C(=O)N[C@@H](CCCNC(=N)N)C(=O)N[C@@H](CC(N)=O)C(N)=O | NMUR1 | ligand displacement, radioligand | cell membranes | 0.00066 µM
CC(C)(C)n1nc(-c2cnc3cc(OC4CC4)ccc3c2)c(C(N)=O)c1N | Mitogen-activated protein kinase kinase kinase 10 (MAP3K10, Homo sapiens, UniProt Q02779) | cell-free assay |  | > 10 µM
O=C1NC2=C(C(=O)N(c3ccc(F)cc3)C2)C(c2ccc(O)cc2)N1 (stereo not shown) | ALPI | enzyme activity, inhibitor, absorbance |  | 2.5 µM
